Publication PMC6440678 (Clinical and Translational Science, 2018)

Experiments:
[1] = test system: plasma cGMP; test: Plasma cGMP levels in SCD patients; assay type: in vivo, human; conditions: PF‐04447943 treatment, current study (data not shown)
[2] = Plasma pharmacokinetics of PF‐04447943, phase Ib study; assay type: in vivo, human; conditions: for AUC0−12 (dn) / Cmax (dn): dose normalized to 1 mg; for AUC0−12 (dn) / Cmax (dn) / Cmax: geometric mean (geometric %CV); for Tmax / Cmax / AUC(0-t): human, plasma; for Tmax / Cmax: oral; for AUC(0-t): po
[3] = test system: Townes SCD mice; conditions: PF‐04447943 alone, pretreatment; cited from earlier work
[4] = test system: cGMP in cerebral spinal fluid; conditions: systemic administration; cited from earlier work
[5] = test system: cGMP in mouse brain tissue; conditions: systemic administration; cited from earlier work
[6] = test system: HbF and Hb levels; test: Hematology; assay type: in vivo, human; conditions: day 29, 5‐mg or 25‐mg twice‐daily groups
Method in brief: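 Stable SCD patients randomized 3:1 active:placebo to oral test compound 5 mg or 25 mg or placebo, twice daily ~12 h apart with water for 29 (+1) days. HbF (%) was measured centrally at baseline and before dosing on day 29. Baseline HbF was classed low (<10%) or high (≥10%), split at the sample median.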

[7] = test system: patients with stable sickle cell disease; test: Safety and tolerability, phase Ib study; assay type: in vivo, human
[8] = test system: neutrophil‐platelet and monocyte‐platelet aggregates; test: Leukocyte‐platelet aggregates by flow cytometry in SCD patients; assay type: in vivo, human; conditions: day 29, 25 mg twice daily
Method in brief: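 Citrated whole blood was taken before dosing on days 1, 2, 7, 14, 21 and 29 and at baseline. Within 30 min it was mixed with FacsLysing solution and refrigerated, then spun 5 min at 500 g. Cells were resuspended in HEPES/NaCl/0.5% BSA, pH 7.4, and stained with PC5-anti-CD14 plus PE-CD42a or isotype. Flow cytometry reported aggregates as % cells and size as CD42a MFI. Day-29 percent change was estimated by repeated-measures model, with Holm-Bonferroni-adjusted P.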

[9] = test system: hospitalized patients with SCD and VOC; conditions: randomized, placebo‐controlled; cited from earlier work
[10] = test system: Berkeley SCD mouse model; conditions: administered after a challenge; cited from earlier work
[11] = 5 mg twice daily, % of patients

SMILES: C[C@@H]1CN(Cc2ncccn2)C[C@H]1c1nc2c(cnn2C2CCOCC2)c(=O)[nH]1 [PF‐04447943, 6‐[(3S,4S)‐4‐methyl‐1‐(pyrimidin‐2‐ylmethyl)pyrrolidin‐3‐yl]‐1‐(tetrahydro‐2H‐pyran‐4‐yl)‐1,5‐dihydro‐4H‐pyrazolo[3,4‐d]pyrimidin‐4‐one]
- change in plasma cGMP levels [1]: no significant changes
- dose proportionality of plasma exposure (AUC0‐12, Cmax) ([2]; 5 and 25 mg, day 1): dose proportional
- AUC0−12 (dn) ([2]; day 1, 5 mg): 48 (35) ng·h/mL/mg
- Cmax (dn) ([2]; day 1, 5 mg): 9.2 (39) ng/mL/mg
- AUC0−12 (dn) ([2]; day 1, 25 mg): 47 (29) ng·h/mL/mg
- Cmax (dn) ([2]; day 1, 25 mg): 9.9 (31) ng/mL/mg
- Tmax ([2]; 5 mg): 1.9 h
- Cmax ([2]; 5 mg, day 1, 5 mg): 45.8 ng/mL
- Tmax ([2]; 25 mg): 1 h
- Cmax ([2]; 25 mg, day 1, 25 mg): 248 ng/mL
- AUC(0-t) ([2]; 5 mg): 242 ng·h/mL
- AUC(0-t) ([2]; 25 mg): 1170 ng·h/mL
- number of neutrophil‐platelet aggregates [3]: decrease in neutrophil‐platelet aggregates
- cGMP in cerebral spinal fluid in the rat [4]: dose‐dependent increases
- cGMP in mouse brain tissue [5]: accumulation of cGMP in mouse brain tissue
- change in HbF level [6]: No significant changes
- patients who experienced sickle cell pain crisis ([7]; 5 mg twice daily): 14%
- treatment‐related AE: dizziness [7, 11]: 0%
- treatment‐related AE: fatigue [7, 11]: 0%
- treatment‐related AE: headache ([7]; 5 mg twice daily, up to 29 days, % of patients): 0%
- patients who experienced sickle cell pain crisis ([7]; 25 mg twice daily): 13%
- treatment‐related AE: dizziness ([7]; 25 mg twice daily, % of patients): 13%
- deaths during the study ([7]; 5 and 25 mg twice daily): No deaths occurred
- tolerability ([7]; 5 and 25 mg twice daily, 29‐day treatment period): well tolerated
- reduction from baseline in size of neutrophil‐platelet aggregates ([8]; adjusted P = 0.018): 34%
- reduction from baseline in number of circulating monocyte‐platelet aggregates ([8]; adjusted P = 0.025): 52%
- reduction from baseline in number of neutrophil‐platelet aggregates ([8]; adjusted P = 0.095): 46%
- reduction from baseline in size of circulating monocyte‐platelet aggregates ([8]; adjusted P = 0.140): 36%

SMILES: C[C@@H]1O[C@@H](O[C@@H]2[C@@H](NC(=O)c3cc(=O)[nH]c(=O)[nH]3)C[C@@H](C(=O)NCCNC(=O)COCCOCC(=O)Nc3cc(S(=O)(=O)O)cc4cc(S(=O)(=O)O)cc(S(=O)(=O)O)c34)C[C@H]2O[C@@H]2O[C@H](CO)[C@H](O)[C@H](O[C@@H](CC3CCCCC3)C(=O)O)[C@H]2OC(=O)c2ccccc2)[C@@H](O)[C@H](O)[C@@H]1O [rivipansel]
- time to VOC resolution, length of stay, parenteral opioid requirement [9]: trends toward improved
- leukocyte adhesion [10]: reduced leukocyte adhesion
